Measurements of several laboratories.
Target: Cyclin-G-associated kinase (GAK, Homo sapiens, UniProt O14976)
One construct used (O14976 1-1311): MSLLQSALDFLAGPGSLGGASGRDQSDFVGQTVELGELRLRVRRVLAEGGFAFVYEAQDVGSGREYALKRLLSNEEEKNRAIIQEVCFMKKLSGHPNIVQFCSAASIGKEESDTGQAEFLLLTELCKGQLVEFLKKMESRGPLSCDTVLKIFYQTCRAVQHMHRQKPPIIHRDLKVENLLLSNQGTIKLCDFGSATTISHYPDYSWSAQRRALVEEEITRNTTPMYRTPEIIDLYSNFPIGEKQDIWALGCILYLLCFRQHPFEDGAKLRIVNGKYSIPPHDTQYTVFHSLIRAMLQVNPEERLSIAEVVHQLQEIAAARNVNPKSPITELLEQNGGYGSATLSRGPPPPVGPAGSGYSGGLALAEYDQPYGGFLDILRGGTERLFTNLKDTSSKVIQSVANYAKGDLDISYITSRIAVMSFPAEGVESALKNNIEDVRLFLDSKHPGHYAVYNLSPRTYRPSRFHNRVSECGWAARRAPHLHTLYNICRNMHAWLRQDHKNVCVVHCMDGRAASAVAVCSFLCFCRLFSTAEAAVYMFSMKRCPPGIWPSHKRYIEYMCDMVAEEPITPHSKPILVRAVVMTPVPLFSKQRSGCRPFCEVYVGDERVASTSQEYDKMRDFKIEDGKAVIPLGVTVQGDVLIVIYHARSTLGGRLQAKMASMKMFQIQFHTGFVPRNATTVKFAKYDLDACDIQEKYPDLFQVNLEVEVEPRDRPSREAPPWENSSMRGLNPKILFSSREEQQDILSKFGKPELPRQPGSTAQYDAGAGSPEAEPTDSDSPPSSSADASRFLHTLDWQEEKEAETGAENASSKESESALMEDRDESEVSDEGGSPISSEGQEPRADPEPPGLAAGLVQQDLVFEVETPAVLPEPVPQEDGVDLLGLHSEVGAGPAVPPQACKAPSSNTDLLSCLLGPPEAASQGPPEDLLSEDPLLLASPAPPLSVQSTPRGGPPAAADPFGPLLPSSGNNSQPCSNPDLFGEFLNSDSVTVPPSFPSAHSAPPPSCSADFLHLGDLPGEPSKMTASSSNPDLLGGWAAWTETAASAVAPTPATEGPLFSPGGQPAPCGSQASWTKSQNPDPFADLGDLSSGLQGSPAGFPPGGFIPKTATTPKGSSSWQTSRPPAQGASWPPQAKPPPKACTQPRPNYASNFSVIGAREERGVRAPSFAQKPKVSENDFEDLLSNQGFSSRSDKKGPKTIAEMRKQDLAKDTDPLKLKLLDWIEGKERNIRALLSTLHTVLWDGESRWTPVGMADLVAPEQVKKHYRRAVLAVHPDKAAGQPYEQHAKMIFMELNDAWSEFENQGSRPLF

SMILES	test	conditions	remaining binding [%]
Cn1nc(C(=O)NCc2ccc(C(=O)O)cc2)cc1-c1ccc2[nH]ccc2c1	cell-free assay, competition with immobilised ligand	0.1 µM	90
CN(C)c1nccc(-c2cnn3ncccc23)n1	binding	1 µM	82
c1cncc(-c2cccc(Nc3nccc(NC4CCCCC4)n3)c2)c1	binding, competition with immobilised ligand	10 µM	42
COc1ccnn2ncc(-c3ccnc(N(C)C)n3)c12	binding	1 µM	73
CN1CCN(c2cnc3c(C4CCN(C(=O)c5ccc(OC(F)(F)F)cc5N)CC4)ncnc3c2)CC1	cell-free assay, competition with immobilised ligand	1 µM	100
CCN1CCN(Cc2ccc(C(=O)Nc3ccc(C)c(Oc4ccc5c(c4)CC(=O)N5)c3)cc2C(F)(F)F)CC1	binding, competition with immobilised ligand	1 µM	100
O=C(NC[C@@H]1[C@H]2CN(C(=O)OCc3cc(C(F)(F)F)cc(C(F)(F)F)c3)C[C@@H]12)c1ccc2[nH]nnc2c1	cell-free assay, competition with immobilised ligand	1 µM	91
Cc1cnn2ncc(-c3ccnc(N(C)C)n3)c2c1	binding	1 µM	52
COc1cnc(Nc2cccc(S(N)(=O)=O)c2)nc1N1CCN(c2ccccc2)CC1	binding, competition with immobilised ligand	1 µM	85
O=C(NCCCN1CCOCC1)c1ccc(Nc2nccc(-c3cc4ccccc4s3)n2)cc1	binding, competition with immobilised ligand	1 µM	21
O=C(Nc1c[nH]nc1C(=O)NC1CCNCC1)c1cc(F)cc(F)c1	binding, competition with immobilised ligand	1 µM	90
O=C(c1ccc(Nc2ncc(Cl)c(-c3cc4ccccc4s3)n2)cc1)N1CCC(N2CCCC2)CC1	binding, competition with immobilised ligand	1 µM	48
CN(c1nccc(-c2cnn3ncccc23)n1)C1CC1	binding	1 µM	100
CC(C)(O)c1cncc(-c2nc3ccc(F)cc3n2C2CC2)c1	cell-free assay, competition with immobilised ligand	1 µM	100
CN(C)c1nccc(-c2cnc3ncccn23)n1	binding	1 µM	72
Cc1cnc(Nc2ccc(C(=O)N3CCC(N4CCCC4)CC3)cc2)nc1-c1cc2ccccc2s1	binding, competition with immobilised ligand	1 µM	8.2
Cc1cc(C)c(-n2ccn3nc(-c4cccnc4)cc23)cc1NC(=O)c1cc(C#N)cc(S(F)(F)(F)(F)F)c1	cell-free assay, competition with immobilised ligand	0.1 µM	83.3
c1cnn2ncc(-c3ccnc(N4CCC45COC5)n3)c2c1	binding	1 µM	56
C[C@@H]1CN(c2cc(-c3nn(C)c4ccc(OC5(C)CC5)cc34)ncn2)C[C@H](C)O1	cell-free assay, competition with immobilised ligand	1 µM	86
C[C@H]1CCN(c2nccc(-c3cnn4ncccc34)n2)C1	binding	1 µM	28
CC(=O)N1CCC(c2ccc(C(=O)NC3=NCCN3)cc2C(F)(F)F)CC1	cell-free assay, competition with immobilised ligand	1 µM	97
C=CC(=O)N1CCC(C(=O)NCC(=O)N2CCN(c3nc(-c4cnc(N)nc4C(F)F)nc(N4CCOCC4)n3)CC2)CC1	binding, competition with immobilised ligand	1 µM	100
